Experimental data from ChEMBL document CHEMBL4368876, “Synthesis of d-(+)-camphor-based N-acylhydrazones and their antiviral activity” (Medchemcomm, 2018).

Experiments:
[1] = Selectivity index, ratio of CC50 for MDCK cells to IC50 for Influenza A virus (A/Puerto Rico/8/34(H1N1)) infected in MDCK cells; assay type: toxicity, cell-based; settings: dog, read-out: Ratio CC50/IC50
Influenza A virus = experiment: Antiviral activity against Influenza A virus (A/Puerto Rico/8/34(H1N1)) infected in MDCK cells assessed as reduction in virus titer pretreated with cells for 1 hr followed by viral infection for 1 hr and subsequent unbound virion washout measured after 24 to 48 hrs by hemagglutination test; assay type: functional, organism-based, A/Puerto Rico/8/1934(H1N1)
Procedure, shortened: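 MDCK cells pre-incubated 1 h at 36 °C with compound in MEM containing 1 μg mL−1 trypsin, then infected with A/Puerto Rico/8/34 (H1N1), moi 0.01, for 1 h. Unbound virus washed off, then 24 h at 36 °C, 5% CO2. Supernatant titre read by hemagglutination after 48 h passage in MDCK, as % of untreated control. Triplicate wells; IC50 calculated.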

[2] = Cytotoxicity against MDCK cells assessed as reduction in cell viability after 48 hrs by MTT assay; assay type: cell-based, Canis lupus familiaris; settings: dog
Procedure, shortened: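 MDCK cells were exposed to three-fold dilutions of compound in MEM (top 300–400 μg mL-1) for 48 h at 36 °C in 5% CO2, then washed twice with PBS. MTT ([…] in PBS) was added for 1 h and formazan was dissolved in DMSO. OD was read at 535 nm. Triplicate wells per concentration; CC50 was taken from OD versus concentration.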

[3] = Selectivity index, ratio of CC50 for African green monkey Vero cells to IC50 for Vaccinia virus Copenhagen infected in African green monkey Vero cells; assay type: toxicity; settings: read-out: Ratio CC50/IC50
[4] = Cytotoxicity against African green monkey Vero cells assessed as reduction in cell viability after 4 days by neural red dye-based spectrophotometric method; settings: chlorocebus sabaeus
Procedure, shortened: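 Vero cell monolayers in DMEM with 2% fetal serum were given serial dilutions of compound, with no virus added. After 4 days the cells were stained with neutral red for 2 h, unbound dye was washed out and the cells were lysed. OD was read at 490 nm. CC50 in μM was derived from the OD data; three independent experiments, mean ± 95% confidence interval.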

Vaccinia virus = experiment: Antiviral activity against Vaccinia virus Copenhagen infected in African green monkey Vero cells assessed as inhibition of viral replication after 4 days by neural red dye-based spectrophotometric method; assay type: functional, organism-based, Orthopoxvirus vaccinia
Orthopoxvirus = experiment: Antiviral activity against Orthopoxvirus assessed as reduction in viral replication; assay type: functional, organism-based
[5] = Influenza A virus, A/Puerto Rico/8/1934(H1N1), MDCK, read-out: IC50
[6] = Orthopoxvirus vaccinia, Copenhagen, Vero, 96 h, read-out: IC50

Row | SMILES | selectivity ratio [1] | IC50 (Influenza A virus; [5]) [µM] | CC50 at 48 h [2] [µM] | selectivity ratio [3] | CC50 at 96 h [4] [µM] | IC50 (Vaccinia virus; [6]) [µM] | IC50 (Influenza A virus) | IC50 (Vaccinia virus; vero) | IC50 (Orthopoxvirus) [µM]
1 | NC(=O)c1ncn([C@@H]2O[C@H](CO)[C@@H](O)[C@H]2O)n1 [RIBAVIRIN] | 71 | 30 | > 2130 |  |  |  |  |  | 
2 | CC1(C)[C@@H]2CC[C@@]1(C)/C(=N/NC(=O)c1ccc(Br)cc1)C2 | 4 | 219 | > 822 | 26 | 288 | 11.1 |  |  | 
3 | CC1(C)[C@@H]2CC[C@@]1(C)/C(=N/NC(=O)C(F)(F)F)C2 |  |  | > 1080 |  | > 250 |  | Not Active | Not Active | 
4 | CC(N)C12CC3CC(CC(C3)C1)C2 (stereo not given) [RIMANTADINE] | 5 | 67 |  |  |  |  |  |  | 
5 | Nc1ccn(C[C@@H](CO)OCP(=O)(O)O)c(=O)n1 [CIDOFOVIR] |  |  |  | 12 |  |  |  |  | 
6 | CC12C=CC3(O1)C(C(=O)N1CCSC13)C2C(=O)N/N=C1\C[C@H]2CC[C@]1(C)C2(C)C (mixture of isomers) |  |  |  |  | > 250 |  |  | Not Active | 
7 | CC12C=CC3(O1)C(C(=O)N1CCCOC13)C2C(=O)N/N=C1\C[C@H]2CC[C@]1(C)C2(C)C (mixture of isomers) | 2 | 481 | > 721 |  | > 250 |  |  | Not Active | 
8 | CC12C=CC3(O1)C(C(=O)N1c4ccccc4SC13)C2C(=O)N/N=C1\C[C@H]2CC[C@]1(C)C2(C)C (mixture of isomers) | 3 | 36 | 123 |  | 67.2 |  |  | Not Active | 
9 | CC1(C)[C@@H]2CC[C@@]1(C)/C(=N/NC(=O)c1cccs1)C2 |  |  | 1030 |  | 362 |  | Not Active | Not Active | 
10 | NC12CC3CC(CC(C3)C1)C2 [AMANTADINE] | 4 | 64 |  |  |  |  |  |  | 
11 | CC1(C)[C@@H]2CC[C@@]1(C)/C(=N/NC(=O)c1ccccc1)C2 | 5 | 201 | > 1050 | 280 | 1430 | 5.1 |  |  | 
12 | CCN1CC23C=CC(O2)C(C(=O)N/N=C2\C[C@H]4CC[C@]2(C)C4(C)C)C3C1=O (mixture of isomers) |  |  | 775 |  | > 250 |  | Not Active | Not Active | 
13 | CC1CCN(CC(=O)N[C@@H]2C[C@H]3CC[C@]2(C)C3(C)C)CC1 |  |  |  |  |  |  |  |  | 2.5
14 | CC(=O)N/N=C1\C[C@H]2CC[C@]1(C)C2(C)C |  |  |  |  | > 250 |  |  | Not Active | 
15 | CCCC(=O)N/N=C1\C[C@H]2CC[C@]1(C)C2(C)C | 2 | 794 | > 1190 | 12 | 854 | 69.8 |  |  | 
16 | CC12C=CC3(CN(Cc4ccccc4)C(=O)C3C1C(=O)N/N=C1\C[C@H]3CC[C@]1(C)C3(C)C)O2 (mixture of isomers) | 3 | > 72 | 227 |  | > 250 |  |  | Not Active | 
17 | CC1(C)[C@@H]2CC[C@@]1(C)/C(=N/NC(=O)c1ccco1)C2 | 3 | 325 | 1090 | 7 | 285 | 38.7 |  |  | 
18 | COCCN1CC23C=CC(O2)C(C(=O)N/N=C2\C[C@H]4CC[C@]2(C)C4(C)C)C3C1=O (mixture of isomers) |  |  | 719 |  | > 250 |  | Not Active | Not Active | 
19 | CC1(C)[C@@H]2CC[C@@]1(C)[C@H](OC(=O)CCN1CCOCC1)C2 |  |  |  |  |  |  |  |  | 3.5
20 | CC12C=CC3(CN(c4ccccc4)C(=O)C3C1C(=O)N/N=C1\C[C@H]3CC[C@]1(C)C3(C)C)O2 (mixture of isomers) | 12 | 22 | 277 | 97 | 600 | 6.2 |  |  | 
